Measurements published in ChEMBL document CHEMBL6134855, “Peptidomimetics Activating the Proteasome: A New Perspective for Parkinson's Treatment” (J Med Chem, 2025).
Calls of active or inactive are those of the source. No cut-off for these calls is given here. Where a SMILES comes first, the peptide text is derived from it. [ ]: non-standard residue; d: D form. N(4-MeOBn)Gly = COc1ccc(CNCC(=O)O)cc1; NMeY = CN[C@@H](Cc1ccc(O)cc1)C(=O)O; Gly(N-CH2CH2OH) = O=C(O)CNCCO; NMeK = CN[C@@H](CCCCN)C(=O)O; Nlys = NCCCCNCC(=O)O

What was measured:
[1] = target: T1, 20S proteasome (Homo sapiens) (UniProt P49721+P20618+P28074+P28062+P28065+P28072+P25786+P25787+P25788+P25789+P28066+P60900+O14818+Q8TAA3+P40306+A5LHX3+P49720+P28070+Q99436); assay: Activation of human erythrocyte-derived 20S proteasome chymotrypsin-like activity using Suc-LLVY-AMC as substrate at 1 uM measured every two mins for 60 mins by fluorescence based analysis; settings: filed as activator
Procedure, shortened: (§1)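 Latent human 20S proteasome (0.002 mg/mL, 2.8 nM) in 50 mM Tris/HCl pH 8.0 with 2% DMSO. AMC substrates at 100 μM final (ex 380/em 460 nm); Dabcyl-EDANS at 15 μM final (ex 335/em 493 nm). Modulators at 1.0–50 μM; TAT- or 6R-containing constructs at 0.5–10 μM. Read every 2 min for 60 min at 37 °C. Activity relative to DMSO-treated proteasome (100%). ≥3 independent replicates.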

[2] = target: T1, 20S proteasome (Homo sapiens); assay: Activation of human erythrocyte-derived 20S proteasome chymotrypsin-like activity using Suc-LLVY-AMC as substrate at higher concentration measured every two mins for 60 mins by fluorescence based analysis; settings: filed as activator; procedure, shortened: as §1
[3] = Permeability of compound in PBS incubated for 22 hrs by PAMPA-BBB assay; assay type: ADME
Procedure, shortened: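 PAMPA-BBB with a 2% porcine brain lipid membrane. Compounds were diluted from 10 mM aqueous stocks to 500 μM in 0.1 M PBS containing 5% DMSO and incubated 22 h at 37 °C with shaking at 250 rpm. Read-out was fluorescence after reaction with 0.02% fluorescamine (absorbance at 290 nm for propranolol). Pe calculated as linear permeation velocity. Three biological replicates.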

[4] = target: T1, 20S proteasome (Homo sapiens); assay: Activation of human erythrocyte-derived 20S proteasome using Dabcyl-EDANS as FRET-type substrate at 1.0 to 50 uM measured every two mins for 60 mins by fluorescence based analysis; assay type: cell-based; settings: filed as activator, dose 1-50 µM; procedure, shortened: as §1
[5] = target: T1, 20S proteasome (Homo sapiens); assay: Activation of human erythrocyte-derived 20S proteasome chymotrypsin-like activity using Suc-LLVY-AMC as substrate at 1.0 to 50 uM measured every two mins for 60 mins by fluorescence based analysis; settings: filed as activator, dose 1-50 µM
[6] = Proteolytic stability of compound in human plasma assessed as protease-mediated degradation by measuring compound remaining at 200 uM incubated for 30 mins by UHPLC analysis; assay type: ADME, cell-free; settings: read-out: Stability
Procedure, shortened: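 Compound (200 μM final, dissolved in water) incubated in human serum at 37 °C for 30 min. Samples every 5 min quenched 1:1 with 6% TCA and centrifuged. Supernatant analysed by UHPLC (UV 223 nm) for intact compound; cleavage sites identified by MS.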

[7] = target: T1, 20S proteasome (Homo sapiens); assay: Activation of human erythrocyte-derived 20S proteasome chymotrypsin-like activity using Suc-LLVY-AMC as substrate assessed as fold increase in activity at 1.0 to 50 uM measured every two mins for 60 mins by fluorescence based analysis relative to control; settings: filed as activator, dose 1-50 µM; procedure, shortened: as §1
[8] = target: T1, 20S proteasome (Homo sapiens); assay: Activation of human erythrocyte-derived 20S proteasome using Dabcyl-EDANS as FRET-type substrate assessed as fold increase in activity at 1.0 to 50 uM measured every two mins for 60 mins by fluorescence based analysis relative to control; assay type: cell-based; settings: filed as activator, dose 1-50 µM; procedure, shortened: as §1
[9] = target: T1, 20S proteasome (Homo sapiens); assay: Activation of human erythrocyte-derived 20S proteasome chymotrypsin-like activity using succinyl-LeuLeuValTyr-AMC as substrate assessed as fold increase in activity incubated for 1 hr by fluorescence based analysis relative to control; settings: filed as activator
Procedure, shortened: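 h20S proteasome 0.002 mg/mL (2.8 nM) in 50 mM Tris/HCl pH 8.0, 2% DMSO final. Suc-LLVY-AMC 100 μM final. Modulators 1.0–50 μM (TAT/6R constructs 0.5–10 μM). AMC fluorescence ex 380/em 460 nm read every 2 min for 60 min at 37 °C. Activity relative to DMSO-treated latent proteasome (100%); ≥3 replicates.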

[10] = target: T1, 20S proteasome (Homo sapiens); assay: Activation of human erythrocyte-derived 20S proteasome chymotrypsin-like activity using Suc-LLVY-AMC as substrate at lower concentration measured every two mins for 60 mins by fluorescence based analysis; settings: filed as activator; procedure, shortened: as §1
[11] = target: T1, 20S proteasome (Homo sapiens); assay: Activation of human erythrocyte-derived 20S proteasome using Dabcyl-EDANS as FRET-type substrate at lower concentration measured every two mins for 60 mins by fluorescence based analysis; assay type: cell-based; settings: filed as activator; procedure, shortened: as §1
[12] = target: T1, 20S proteasome (Homo sapiens); assay: Activation of human erythrocyte-derived 20S proteasome trypsin-like activity using Boc-LRR-AMC as substrate at lower concentration measured every two mins for 60 mins by fluorescence based analysis; settings: filed as activator; procedure, shortened: as §1
[13] = target: T1, 20S proteasome (Homo sapiens); assay: Activation of human erythrocyte-derived 20S proteasome caspase-like activity using Z-LLE-AMC as substrate at lower concentration measured every two mins for 60 mins by fluorescence based analysis; settings: filed as activator; procedure, shortened: as §1

C[C@@H](O)[C@H](NC(=O)[C@H](Cc1ccccc1)NC(=O)[C@H](Cc1ccc(O)cc1)NC(=O)CNCCCCN)C(=O)NCC(=O)N[C@@H](CO)C(=O)N(CCCCN)CC(=O)N[C@@H](CC(=O)O)C(=O)N[C@@H](Cc1ccc(O)cc1)C(=O)N[C@@H](CCCNC(=N)N)C(=O)N[C@@H](CCCNC(=N)N)C(=O)N[C@@H](Cc1ccc(O)cc1)C(=O)N[C@@H](Cc1ccc(O)cc1)C(=O)N[C@@H](CO)C(=O)O (H-[Nlys]YFTGS[Nlys]DYRRYYS-OH)
Activity [1]: Moderate_effect
Activity [2]: Active

C[C@@H](O)[C@H](NC(=O)[C@H](Cc1ccccc1)NC(=O)[C@H](Cc1ccc(O)cc1)NC(=O)CNCCCCN)C(=O)NCC(=O)N[C@@H](CO)C(=O)N[C@@H](CCCCN)C(=O)N[C@@H](CC(=O)O)C(=O)N[C@@H](Cc1c[nH]c2ccccc12)C(=O)N[C@@H](CCCNC(=N)N)C(=O)N[C@@H](CO)C(=O)N[C@@H](Cc1ccc(O)cc1)C(=O)N[C@@H](Cc1ccc(O)cc1)C(=O)N[C@@H](CO)C(=O)O (H-[Nlys]YFTGSKDWRSYYS-OH)
permeability [3]: Impermeable

C[C@@H](O)[C@H](NC(=O)[C@H](Cc1ccccc1)NC(=O)[C@H](Cc1ccc(O)cc1)NC(=O)[C@@H](N)CCCCN)C(=O)NCC(=O)N[C@@H](CO)C(=O)N[C@@H](CCCCN)C(=O)N[C@@H](CC(=O)O)C(=O)N[C@@H](Cc1c[nH]c2ccccc12)C(=O)N[C@@H](CCCNC(=N)N)C(=O)N(CCO)CC(=O)N[C@@H](Cc1ccc(O)cc1)C(=O)N[C@@H](Cc1ccc(O)cc1)C(=O)N[C@@H](CO)C(=O)O (H-KYFTGSKDWR[Gly(N-CH2CH2OH)]YYS-OH)
Activity [4]: Active
Activity [5]: Active; Lower Capacity Of Activation Is Observed

C[C@@H](O)[C@H](NC(=O)[C@H](Cc1ccccc1)NC(=O)[C@H](Cc1ccc(O)cc1)NC(=O)CNCCCCN)C(=O)NCC(=O)N[C@@H](CO)C(=O)N[C@@H](CCCCN)C(=O)N[C@@H](CC(=O)O)C(=O)N[C@@H](Cc1c[nH]c2ccccc12)C(=O)N[C@@H](CCCNC(=N)N)C(=O)N(CCO)CC(=O)N[C@@H](Cc1ccc(O)cc1)C(=O)N[C@@H](Cc1ccc(O)cc1)C(=O)N[C@@H](CO)C(=O)O (H-[Nlys]YFTGSKDWR[Gly(N-CH2CH2OH)]YYS-OH)
Activity [4]: Active
Activity [5]: Active; Lower Capacity Of Activation Is Observed

H-KYFTGSKDWRSYYS-OH
remaining at 0.5 h, 200 µM [6]: ≤ 10%
fold change (FC) [7]: 8
fold change (FC) [8]: 12

N=C(N)NCCC[C@H](NC(=O)CN)C(=O)N[C@@H](CCCCN)C(=O)N[C@@H](CCCCN)C(=O)N[C@@H](CCCNC(=N)N)C(=O)N[C@@H](CCCNC(=N)N)C(=O)N[C@@H](CCC(N)=O)C(=O)N1Cc2ccccc2CC1C(=O)N1[C@@H](C(=O)N[C@@H](CCCNC(=N)N)C(=O)N2CCC[C@H]2C(=O)N[C@@H](CO)C(=O)O)C[C@@H]2CCCC[C@@H]21 (some centres not stated)
fold change (FC) [9]: 8

COc1ccc(CN(CC(=O)N[C@@H](CCCNC(=N)N)C(=O)N[C@@H](CCCNC(=N)N)C(=O)N[C@@H](Cc2ccc(O)cc2)C(=O)N[C@@H](Cc2ccc(O)cc2)C(=O)N[C@@H](CO)C(=O)O)C(=O)[C@H](CC(=O)O)NC(=O)[C@H](CCCCN)NC(=O)[C@H](CO)NC(=O)CNC(=O)[C@@H](NC(=O)[C@H](Cc2ccccc2)NC(=O)CN(Cc2ccc(OC)cc2)C(=O)[C@@H](N)CCCCN)[C@@H](C)O)cc1 (H-K[N(4-MeOBn)Gly]FTGSKD[N(4-MeOBn)Gly]RRYYS-OH)
Activity [4]: Active
Activity [10]: Active
Activity [11]: Active
Activity [12]: Weak_effect
Activity [13]: Weak_effect

C[C@@H](O)[C@H](NC(=O)[C@H](Cc1ccccc1)NC(=O)[C@H](Cc1ccc(O)cc1)NC(=O)CNCCCCN)C(=O)NCC(=O)N[C@@H](CO)C(=O)N[C@@H](CCCCN)C(=O)N[C@@H](CC(=O)O)C(=O)N[C@@H](Cc1ccc(O)cc1)C(=O)N[C@@H](CCCNC(=N)N)C(=O)N[C@@H](CCCNC(=N)N)C(=O)N[C@@H](Cc1ccc(O)cc1)C(=O)N[C@@H](Cc1ccc(O)cc1)C(=O)N[C@@H](CO)C(=O)O (H-[Nlys]YFTGSKDYRRYYS-OH)
Activity [4]: Active
Activity [10]: Active
Activity [11]: Active

H-KYFTGSKDYRRYYS-OH
remaining at 0.5 h, 200 µM [6]: ≤ 10%
Activity [10]: Active
Activity [11]: Active

CN[C@@H](CCCCN)C(=O)N(C)[C@@H](Cc1ccc(O)cc1)C(=O)N[C@@H](Cc1ccccc1)C(=O)N[C@H](C(=O)NCC(=O)N[C@@H](CO)C(=O)N[C@@H](CCCCN)C(=O)N[C@@H](CC(=O)O)C(=O)N[C@@H](Cc1c[nH]c2ccccc12)C(=O)N[C@@H](CCCNC(=N)N)C(=O)N[C@@H](CO)C(=O)N[C@@H](Cc1ccc(O)cc1)C(=O)N[C@@H](Cc1ccc(O)cc1)C(=O)N[C@@H](CO)C(=O)O)[C@@H](C)O (H-[NMeK][NMeY]FTGSKDWRSYYS-OH)
Activity [4]: Active

NCCCC[C@H](NC(=O)[C@H](CCCCN)NC(=O)[C@@H](N)CCCCN)C(=O)Nc1cc(NC(=O)[C@H](CCCCN)NC(=O)[C@H](CCCCN)NC(=O)[C@@H](N)CCCCN)cc(NC(=O)[C@H](CCCCN)NC(=O)[C@H](CCCCN)NC(=O)[C@@H](N)CCCCN)c1
fold change (FC) [9]: 10

COc1ccc(CN(CC(=O)N[C@@H](CCCNC(=N)N)C(=O)N[C@@H](CCCNC(=N)N)C(=O)N[C@@H](Cc2ccc(O)cc2)C(=O)N[C@@H](Cc2ccc(O)cc2)C(=O)N[C@@H](CO)C(=O)O)C(=O)[C@H](CC(=O)O)NC(=O)[C@H](CCCCN)NC(=O)[C@H](CO)NC(=O)CNC(=O)[C@@H](NC(=O)[C@H](Cc2ccccc2)NC(=O)[C@H](Cc2ccc(O)cc2)NC(=O)[C@@H](N)CCCCN)[C@@H](C)O)cc1 (H-KYFTGSKD[N(4-MeOBn)Gly]RRYYS-OH)
remaining at 0.5 h, 200 µM [6]: < 30%
Activity [4]: Active
Activity [10]: Active
Activity [11]: Active
Activity [12]: Weak_effect
Activity [13]: Weak_effect

C[C@@H](O)[C@H](NC(=O)[C@H](Cc1ccccc1)NC(=O)[C@H](Cc1ccc(O)cc1)NC(=O)[C@@H](N)CCCCN)C(=O)NCC(=O)N[C@@H](CO)C(=O)N(CCCCN)CC(=O)N[C@@H](CC(=O)O)C(=O)N[C@@H](Cc1ccc(O)cc1)C(=O)N[C@@H](CCCNC(=N)N)C(=O)N[C@@H](CCCNC(=N)N)C(=O)N[C@@H](Cc1ccc(O)cc1)C(=O)N[C@@H](Cc1ccc(O)cc1)C(=O)N[C@@H](CO)C(=O)O (H-KYFTGS[Nlys]DYRRYYS-OH)
Activity [2]: Active

COc1ccc(CN(CC(=O)N[C@@H](Cc2ccccc2)C(=O)N[C@H](C(=O)NCC(=O)N[C@@H](CO)C(=O)N[C@@H](CCCCN)C(=O)N[C@@H](CC(=O)O)C(=O)N[C@@H](Cc2ccc(O)cc2)C(=O)N[C@@H](CCCNC(=N)N)C(=O)N[C@@H](CCCNC(=N)N)C(=O)N[C@@H](Cc2ccc(O)cc2)C(=O)N[C@@H](Cc2ccc(O)cc2)C(=O)N[C@@H](CO)C(=O)O)[C@@H](C)O)C(=O)[C@@H](N)CCCCN)cc1 (H-K[N(4-MeOBn)Gly]FTGSKDYRRYYS-OH)
Activity [1]: Moderate_effect
